The text below walks through data of ChEMBL document CHEMBL4196214, “Inhibition of p53-Murine Double Minute 2 (MDM2) Interactions with 3,3'-Spirocyclopentene Oxindole Derivatives” (J Med Chem, 2018).

Assay [1] concerns the target Tumour suppressor p53/oncoprotein Mdm2 (Homo sapiens, UniProt Q00987). Briefly: Inhibition of human MDM2 (1 to 125 residues) and p53 (unknown origin) interaction pre-incubated for 20 mins before peptide-2-biot addition and measured after 3 hrs by HTRF assay. It counts as protein assay. A general note: Time-resolved FRET reads energy transfer from a long-lived donor to a nearby acceptor.

Assay [2] has as its target T1, Tumour suppressor p53/oncoprotein Mdm2 (Homo sapiens) (UniProt P04637+Q00987). The assay is described as follows: Inhibition of MDM2/p53 interaction in human HCT116 cells expressing wild type p53 assessed as increase in p53 activation at 10 uM incubated for 6 hrs by Western blot method. It counts as cell-based. In outline:
(§1)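 HCT116 cells, p53 +/+ and isogenic p53 −/−, treated with compound at 10 μM for 6 h. Lysates probed by Western blot for p53, MDM2 and p21 protein levels. Actin served as the loading control.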
(In general: Immunoblotting shows a protein as a band on a membrane.)

The target in assay [3] is T1, Tumour suppressor p53/oncoprotein Mdm2 (Homo sapiens). The assay is described as follows: Inhibition of MDM2/p53 interaction in human HCT116 cells expressing wild type p53 assessed as increase in MDM2 protein levels at 10 uM incubated for 6 hrs by Western blot method. It counts as cell-based. A digest of the protocol: as §1
Assay [4] has the same target. The assay is described as follows: Inhibition of MDM2/p53 interaction in human HCT116 cells expressing wild type p53 assessed as increase in p21 protein levels at 10 uM incubated for 6 hrs by Western blot method. It is filed as cell-based. A digest of the protocol: as §1
The target is the same in assay [5]. The assay is described as follows: Inhibition of MDM2/p53 interaction in human HCT116 cells deficient in p53 assessed as increase in p53 activation at 10 uM incubated for 6 hrs by Western blot method. It counts as cell-based. In outline:
as §1

Assay [6] has the same target. The assay is described as follows: Inhibition of MDM2/p53 interaction in human HCT116 cells deficient in p53 assessed as increase in MDM2 protein levels at 10 uM incubated for 6 hrs by Western blot method. It counts as cell-based. In outline: as §1
The target is the same in assay [7]. Briefly: Inhibition of MDM2/p53 interaction in human HCT116 cells deficient in p53 assessed as increase in p21 protein levels at 10 uM incubated for 6 hrs by Western blot method. It is filed as cell-based. In outline:
as §1

A further assay relates to SJSA-1. The assay is described as follows: Antiproliferative activity against human SJSA1 cells expressing wild type p53 incubated for 72 hrs by MTS assay. The settings on record: SJSA-1, 72 h. It counts as functional, cell-based. In outline:
(§2)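 Cells treated with compound for 72 h; IC50 fitted to polynomial curves from three separate experiments, reported as average with standard deviation. HCT116 p53 −/− is an isogenic p53 knockout line. H1299 carries a homozygous partial deletion of the p53 gene and expresses no p53 protein.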
For orientation: Formazan colour is commonly taken as a measure of viable cells.

Assay [8] relates to HCT-116. The assay is described as follows: Antiproliferative activity against human HCT116 cells expressing wild type p53 incubated for 72 hrs by MTS assay. It counts as functional, cell-based. The note with it: HCT-116, 72 h. A digest of the protocol:
as §2

The subject of assay [9] is HCT-116. Briefly: Antiproliferative activity against p53 -/- human HCT116 cells incubated for 72 hrs by MTS assay. It is filed as functional, cell-based. The settings on record: HCT-116, 72 h. A digest of the protocol:
as §2

For another assay, the system named is NCI-H1299. Briefly: Antiproliferative activity against p53 -/- human NCI-H1299 cells incubated for 72 hrs by MTS assay. It counts as functional, cell-based. The note with it: NCI-H1299, 72 h. A digest of the protocol: as §2

Activity calls are given as the source filed them. No cut-off for these calls is given here.

Chain of Tumour suppressor p53/oncoprotein Mdm2 (P04637 whole entry, the tested form may be a part): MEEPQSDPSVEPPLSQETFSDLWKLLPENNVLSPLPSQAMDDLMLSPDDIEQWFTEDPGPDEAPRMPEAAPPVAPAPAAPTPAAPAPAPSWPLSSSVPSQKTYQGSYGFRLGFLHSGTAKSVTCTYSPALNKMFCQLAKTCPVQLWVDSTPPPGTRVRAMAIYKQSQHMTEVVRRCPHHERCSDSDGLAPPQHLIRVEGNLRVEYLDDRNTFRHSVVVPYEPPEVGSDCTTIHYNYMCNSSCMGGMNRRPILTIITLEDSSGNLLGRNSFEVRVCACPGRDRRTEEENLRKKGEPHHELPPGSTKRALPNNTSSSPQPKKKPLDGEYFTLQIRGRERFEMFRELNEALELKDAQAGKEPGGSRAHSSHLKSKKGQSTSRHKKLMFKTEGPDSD
Chain of Tumour suppressor p53/oncoprotein Mdm2 (Q00987 whole entry, the tested form may be a part): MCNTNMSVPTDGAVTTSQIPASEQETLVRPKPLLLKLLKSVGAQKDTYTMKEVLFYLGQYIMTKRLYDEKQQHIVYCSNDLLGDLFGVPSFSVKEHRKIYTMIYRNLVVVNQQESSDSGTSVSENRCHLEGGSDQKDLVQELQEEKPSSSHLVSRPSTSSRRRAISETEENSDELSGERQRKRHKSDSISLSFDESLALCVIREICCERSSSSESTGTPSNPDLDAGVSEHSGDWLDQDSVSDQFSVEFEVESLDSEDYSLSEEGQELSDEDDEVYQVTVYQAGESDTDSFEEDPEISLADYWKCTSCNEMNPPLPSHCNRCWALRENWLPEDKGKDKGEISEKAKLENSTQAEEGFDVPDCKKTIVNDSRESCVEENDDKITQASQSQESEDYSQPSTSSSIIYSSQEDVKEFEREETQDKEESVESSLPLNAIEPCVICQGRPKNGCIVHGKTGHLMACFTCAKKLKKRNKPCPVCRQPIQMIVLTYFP
T1 sequence (P04637 whole entry, looked up): as the sequence (P04637 whole entry, the tested form may be a part) above
T1 sequence (Q00987 whole entry, looked up): as the sequence (Q00987 whole entry, the tested form may be a part) above

As a reminder, the IC50 is the concentration that gives 50% inhibition. Read a low IC50 as inhibition by little substance. In turn, `CC(C)(C)CC1C=C(C(=O)Nc2ccc(C(=O)O)cc2)C(c2cccc(Cl)c2F)C12C(=O)Nc1cc(Cl)ccc12` (single isomer, unassigned; (+)) registered an IC50 in assay [1] of 0.655 µM.

Regarding `CC(C)(C)CC1C=C(C(=O)NCCN2CCOCC2)C(c2cccc(Cl)c2F)C12C(=O)Nc1cc(Cl)ccc12` (single isomer, unassigned; (-)), the concentration for half-maximal inhibition (IC50) in assay [1] stood at 1.14 µM.

Regarding `CC(C)(C)CC1C=C(C(=O)NCCN2CCOCC2)C(c2cccc(Cl)c2F)C12C(=O)Nc1cc(Cl)ccc12` (single isomer, unassigned; (+)) [listing 1 of 2 here], the inhibition result in [2], in assay [3] and in assay [4] was “Active” in each case. The inhibition result in assay [5], in assay [6] and in assay [7] was “inactive” throughout.

Take `CC(C)(C)CC1C=C(C(=O)O)C(c2cccc(Cl)c2F)C12C(=O)Nc1cc(Cl)ccc12` (single isomer, unassigned; (+)) [listing 1 of 2 here]: the IC50 was 0.0031 µM in assay [1]; 7.8 µM in the assay with SJSA-1; 11.6 µM in the assay with HCT-116 [8]; more than 20 µM in the assay on HCT-116 [9]; more than 20 µM with NCI-H1299.

In turn, `CC(C)(C)CC1C=C(C(=O)NC2CCC(O)CC2)C(c2cccc(Cl)c2F)C12C(=O)Nc1cc(Cl)ccc12` (single isomer, unassigned; (+)) had an IC50 in assay [1] of 0.303 µM.

In assay [1], `CC(C)(C)C[C@@H]1C=C(C(=O)NCCN2CCOCC2)[C@@H](c2cccc(Cl)c2F)[C@]12C(=O)Nc1cc(Cl)ccc12` (racemic) displayed an IC50 of 3.38 µM.

In the case of `CC(C)(C)CC1C=C(C(=O)NCCN2CCOCC2)C(c2cccc(Cl)c2F)C12C(=O)Nc1cc(Cl)ccc12` (single isomer, unassigned; (+)) [listing 2 of 2 here], the IC50 was 0.0237 µM in assay [1]; 0.96 µM in the assay on SJSA-1; 2.92 µM in the assay with HCT-116 [8]; more than 20 µM in the assay on HCT-116 [9]; 9.73 µM in the assay on NCI-H1299.

With `COc1ccc(C2=N[C@@H](c3ccc(Cl)cc3)[C@@H](c3ccc(Cl)cc3)N2C(=O)N2CCNC(=O)C2)c(OC(C)C)c1` [NUTLIN-3], the IC50 was 1.44 µM in the assay on SJSA-1, 1.3 µM with HCT-116 [8], more than 20 µM in the assay with HCT-116 [9] and 10.4 µM in the assay with NCI-H1299.

`CC(C)(C)C[C@H]1C=C(C(=O)NCCN2CCOCC2)[C@@H](c2cccc(Cl)c2F)[C@]12C(=O)Nc1cc(Cl)ccc12` (racemic) returned an IC50 in assay [1] of 3.68 µM.

Take `CC(C)(C)CC1C=C(C(=O)Nc2ccc(C(=O)O)cc2)C(c2cccc(Cl)c2F)C12C(=O)Nc1cc(Cl)ccc12` (single isomer, unassigned; (-)): inhibition in assay [1] was half-maximal at 1.04 µM (IC50).

`CC(C)(C)C[C@@H]1C=C(C(=O)N[C@H]2C[C@@](C)(O)C2)[C@H](c2cccc(Cl)c2F)[C@]12C(=O)Nc1cc(Cl)ccc12` (racemic) registered an IC50 in assay [1] of 1.26 µM.

Regarding `CC(C)(C)CC1C=C(C(=O)NC2CC(C)(O)C2)C(c2cccc(Cl)c2F)C12C(=O)Nc1cc(Cl)ccc12` (single isomer, unassigned; (+)), the IC50 in [1] was determined as 0.712 µM.

In the case of `CC(C)(C)CC1C=C(C(=O)O)C(c2cccc(Cl)c2F)C12C(=O)Nc1cc(Cl)ccc12` (single isomer, unassigned; (+)) [listing 2 of 2 here], the inhibition result in assay [2], in assay [3] and in assay [4] was “Active” each time. Also, the inhibition entry in assay [5], in assay [6] and in assay [7] was “inactive” throughout.

For the compound `CC(C)(C)C[C@@H]1C=C(C(=O)NCCN2CCOCC2)[C@H](c2cccc(Cl)c2F)[C@]12C(=O)Nc1cc(Cl)ccc12` (racemic), the IC50 was 0.033 µM in [1]; 7.5 µM in the assay with SJSA-1; 4.84 µM with HCT-116 [8]; more than 20 µM in the assay on HCT-116 [9]; more than 20 µM in the assay with NCI-H1299.

`CC(C)(C)CC1C=C(C(=O)O)C(c2cccc(Cl)c2F)C12C(=O)Nc1cc(Cl)ccc12` (stereo in doubt; (-)-8') registered an IC50 in assay [1] of 0.538 µM.

Regarding `CC(C)(C)C[C@@H]1C=C(C(=O)N[C@H]2CC[C@H](O)CC2)[C@H](c2cccc(Cl)c2F)[C@]12C(=O)Nc1cc(Cl)ccc12` (racemic), half-maximal inhibition in assay [1] (IC50) was put at 0.619 µM.

Compound `CC(C)(C)C[C@@H]1C=C(C(=O)Nc2ccc(C(=O)O)cc2)[C@H](c2cccc(Cl)c2F)[C@]12C(=O)Nc1cc(Cl)ccc12` (racemic) displayed an IC50 in assay [1] of 0.35 µM.

Regarding `CC(C)(C)C[C@H]1C=C(C(=O)NCCN2CCOCC2)[C@H](c2cccc(Cl)c2F)[C@]12C(=O)Nc1cc(Cl)ccc12` (racemic), in [1], the IC50 turned out to be 0.739 µM.

Consider `CC(C)(C)CC1C=C(C(=O)NC2CC(C)(O)C2)C(c2cccc(Cl)c2F)C12C(=O)Nc1cc(Cl)ccc12` (single isomer, unassigned; (-)), for which the IC50 in [1] was 3.03 µM.

On to `CC(C)(C)C[C@@H]1C=C(C(=O)O)[C@H](c2cccc(Cl)c2F)[C@]12C(=O)Nc1cc(Cl)ccc12` (racemic), for which the IC50 in assay [1] was 0.0101 µM; with SJSA-1, 7.44 µM; with HCT-116 [8], 10.5 µM; in the assay on HCT-116 [9], more than 20 µM; with NCI-H1299, more than 20 µM.

In assay [1], `CC(C)(C)CC1C=C(C(=O)NC2CCC(O)CC2)C(c2cccc(Cl)c2F)C12C(=O)Nc1cc(Cl)ccc12` (single isomer, unassigned; (-)) gave an IC50 of 3.72 µM.
